This note sets out measurements from paper PMC7271596 (Haematologica, 2019).

Assay [1] relates to SKM1, K562, KG1a, THP-1, and HL60 cell lines. The assay is described as follows: Cell cycle distribution 24 hours after treatment, five cell lines. The format is cell-based, human. Particulars: IC10 APR alone, various cell lines tested.
Assay [2] concerns primary cells from MDS/AML patients. The assay is described as follows: Clonogenic assay in semi-solid medium. It is filed as cell-based, human. Particulars: 14 days, 34 MDS/AML patient samples.
In assay [3] the test system is SKM1, K562, KG1a, THP-1, and HL60 cell lines. The assay is described as follows: Apoptosis, Annexin V-positive cells at day 3, five cell lines. It is filed as cell-based, human. The settings on record: IC10 APR alone, day 3, cell lines tested. The essentials: (§1)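 Human myeloid lines in RPMI 1640 with 10% FBS, 1% penicillin/streptomycin and 1% GlutaMAX. Log-phase cells seeded at 2x10^5/mL. Drugs added once at day 0: IC10 APR, IC50 AZA, or both at these concentrations. Annexin V-positive cells scored at day 3. Results given as means ± SD; Mann-Whitney test, two-sided.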

The test system of assay [4] is SKM1 cells. Description: Cytotoxicity. It is filed as cell-based, human.
For assay [5], the system named is SKM1, K562, KG1a, THP-1, and HL60 cell lines. Description: Cytotoxicity. The format is cell-based, human. Particulars: all of the cell lines tested (SKM1, K562, KG1a, THP-1, HL60).
Assay [6] deals with SKM1 cells. Description: Cell cycle distribution 24 hours after treatment. The format is cell-based, human. Particulars: SKM1, 24 hours after exposure, IC10 APR with or without IC50 AZA.
The test system of a further assay is SKM1 cell line. The assay is described as follows: Transcriptomic analysis. The format is cell-based, human. The settings on record: IC10 APR vs untreated SKM1 cells, GSEA.
Assay [7] deals with SKM1 cells. Description: Apoptosis, Annexin V-positive cells at day 3. The settings on record: SKM1, day 3, IC10 APR and/or IC50 AZA. It is filed as cell-based, human. The method, boiled down: as §1
The test system of the next assay is HL60 cells. The assay is described as follows: Cytotoxicity. The format is cell-based. The settings on record: Homo sapiens, HL-60, 72 h, read-out: IC50 (proliferation).

For `COCC1(CO)C(=O)C2CCN1CC2` (centres unmarked) [APR, PRIMA-1^Met], in assay [1], the “effect on cell cycle distribution” value is “did not affect the cell cycle distribution”. In addition, the “reduction of myeloid and erythroid colony growth” value in assay [2] is listed as “approximately 60%”. In addition, in [3], the induction of apoptosis entry is given as “did not induce apoptosis”. Further, in the assay with SKM1 cells [4] (SKM1 vs K562, KG1a, THP-1, HL60), the “IC50 fold lower for the SKM1 cell line compared to the other AML lines” value was “at least 2 fold”. Also, the “50% inhibitory concentrations (IC50), cell proliferation” value in assay [5] is listed as “in the micromolar range”. Besides, in the assay with SKM1 cells [6], the “cells in G0/G1 phase” value was found to be 62%. The “ROS-induced genes NES” value in the assay on SKM1 cell line (18 hours) was 1.2. In the assay on SKM1 cell line, the “early apoptotic program NES” value is listed as 1.1 and the “p53 pathway Normalized Enrichment Score (NES)” value is listed as 1.2.
In the case of `Nc1ncn([C@@H]2O[C@H](CO)[C@@H](O)[C@H]2O)c(=O)n1` [AZA, 5-azacitidine], the “apoptotic cells (Annexin V-positive)” value with SKM1 cells [7] worked out at 19%. Also, the “reduction of myeloid and erythroid colony growth” value in assay [2] was found to be 30%. Besides, the IC50 in the assay with HL60 cells worked out at 4500 nM; with SKM1 cells [4] (Homo sapiens, SKM-1, 72 h, read-out: IC50 (proliferation)), 540 nM.

B1: FLT3-L: FLT3 ligand from PeproTech (protein, UniProt P49771 27-235, looked up)
Fms-related tyrosine kinase 3 …: TQDCSFQHSPISSDFAVKIRELSDYLLQDYPVTVASNLQDEELCGGLWRLVLAQRWMERLKTVAGSKMQGLLERVNTEIHFVTKCAFQPPPSCLRFVQTNISRLLQETSEQLVALKPWITRQNFSRCLELQCQPDSSTLPPPWSPRPLEATAPTAPQPPLLLLLLLPVGLLLLAAAWCLHWQRTRRRTPRPGEQVPPVPSPQDLLLVEH
B1: in the assay with SKM1 cells [4] (FLT3-L on its own, 0.1 to 100 ng/mL), the “effect on SKM1 cell proliferation” value was “did not affect SKM1 cell proliferation”.
